Reference: paper PMC4486003 (Biomaterials, 2015)

Key:
[1] = molecular target: T1, fibrin polymerization (Homo sapiens, UniProt P02671+P02675+P02679); assay: Percent clottable protein; type: biochemical; settings: from percent clottability
T1 sequence (P02675 45-491 limits assumed): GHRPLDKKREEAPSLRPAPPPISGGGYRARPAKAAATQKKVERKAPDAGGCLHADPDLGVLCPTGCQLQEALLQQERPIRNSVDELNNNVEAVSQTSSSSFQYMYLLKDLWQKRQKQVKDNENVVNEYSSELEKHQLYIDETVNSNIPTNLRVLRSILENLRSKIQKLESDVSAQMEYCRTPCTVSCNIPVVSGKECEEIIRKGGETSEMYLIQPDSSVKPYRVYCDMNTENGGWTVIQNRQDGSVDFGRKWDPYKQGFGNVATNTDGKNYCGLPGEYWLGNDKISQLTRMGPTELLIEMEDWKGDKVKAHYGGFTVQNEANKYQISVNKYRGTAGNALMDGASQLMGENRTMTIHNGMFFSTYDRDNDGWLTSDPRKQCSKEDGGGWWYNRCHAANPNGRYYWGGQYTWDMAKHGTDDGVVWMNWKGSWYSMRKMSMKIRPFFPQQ
T1 sequence (P02679 27-433 partner limits assumed): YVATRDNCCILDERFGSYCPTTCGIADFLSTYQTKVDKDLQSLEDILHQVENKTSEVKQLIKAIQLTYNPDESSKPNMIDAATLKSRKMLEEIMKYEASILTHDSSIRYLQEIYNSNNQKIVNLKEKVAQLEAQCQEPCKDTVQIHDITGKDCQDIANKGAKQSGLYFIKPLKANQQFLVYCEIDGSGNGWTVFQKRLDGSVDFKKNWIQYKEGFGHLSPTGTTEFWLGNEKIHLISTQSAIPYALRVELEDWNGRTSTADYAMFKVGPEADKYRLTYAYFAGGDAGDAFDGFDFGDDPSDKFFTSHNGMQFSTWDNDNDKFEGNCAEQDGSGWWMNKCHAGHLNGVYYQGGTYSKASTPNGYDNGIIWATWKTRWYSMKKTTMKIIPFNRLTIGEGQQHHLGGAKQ
T1 sequence (P02671 36-866 partner limits assumed): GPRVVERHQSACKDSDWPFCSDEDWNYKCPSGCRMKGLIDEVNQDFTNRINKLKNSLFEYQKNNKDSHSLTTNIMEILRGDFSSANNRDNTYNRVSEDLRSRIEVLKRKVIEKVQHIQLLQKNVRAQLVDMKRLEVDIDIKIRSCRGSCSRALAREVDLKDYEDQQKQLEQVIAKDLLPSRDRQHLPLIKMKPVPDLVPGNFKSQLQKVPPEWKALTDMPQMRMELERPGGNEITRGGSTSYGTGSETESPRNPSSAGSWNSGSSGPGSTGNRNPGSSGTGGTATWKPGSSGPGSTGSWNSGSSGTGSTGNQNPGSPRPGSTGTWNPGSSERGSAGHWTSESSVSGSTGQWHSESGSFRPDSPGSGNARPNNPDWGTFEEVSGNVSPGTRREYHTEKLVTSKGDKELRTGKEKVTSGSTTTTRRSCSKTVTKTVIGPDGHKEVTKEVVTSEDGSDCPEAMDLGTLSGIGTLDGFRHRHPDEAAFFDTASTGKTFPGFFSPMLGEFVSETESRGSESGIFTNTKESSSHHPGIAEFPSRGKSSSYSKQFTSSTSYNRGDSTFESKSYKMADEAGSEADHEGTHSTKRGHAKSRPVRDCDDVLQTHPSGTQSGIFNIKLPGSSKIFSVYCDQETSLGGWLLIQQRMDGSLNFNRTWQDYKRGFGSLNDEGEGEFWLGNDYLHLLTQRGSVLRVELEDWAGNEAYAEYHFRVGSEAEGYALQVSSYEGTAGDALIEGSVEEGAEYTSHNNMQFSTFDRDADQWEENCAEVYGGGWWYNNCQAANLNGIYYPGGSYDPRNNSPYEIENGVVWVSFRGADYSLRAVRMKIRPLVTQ
Method in brief: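 Test compound at final 1, 0.25 or 0.1 mM was added to clots at pH 7.4 (25 mM HEPES, 150 mM NaCl) with final fibrinogen 1 mg/mL, thrombin 0.25 U/mL and CaCl₂ 5 mM. A350 was read every minute for 1 h. Clot liquor was then assayed for total protein (Quant-it). Percent clottable protein was computed against fibrinogen-only, no-thrombin samples.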

[2] = system: fibrin network; settings: cited from earlier work
[3] = system: hole B; settings: knob B mimic derived from chicken; ref [19], [20]; cited from earlier work
[4] = system: fibrin polymerization; settings: high concentrations; ref [15]; cited from earlier work
[5] = molecular target: T2, fibrinogen Fragment D (Homo sapiens, UniProt P02671+P02675+P02679); assay: Surface plasmon resonance; type: binding; settings: SPR; concentrations 5 μM to 1.5 mM
T2 sequence (P02675 164-491 limits assumed): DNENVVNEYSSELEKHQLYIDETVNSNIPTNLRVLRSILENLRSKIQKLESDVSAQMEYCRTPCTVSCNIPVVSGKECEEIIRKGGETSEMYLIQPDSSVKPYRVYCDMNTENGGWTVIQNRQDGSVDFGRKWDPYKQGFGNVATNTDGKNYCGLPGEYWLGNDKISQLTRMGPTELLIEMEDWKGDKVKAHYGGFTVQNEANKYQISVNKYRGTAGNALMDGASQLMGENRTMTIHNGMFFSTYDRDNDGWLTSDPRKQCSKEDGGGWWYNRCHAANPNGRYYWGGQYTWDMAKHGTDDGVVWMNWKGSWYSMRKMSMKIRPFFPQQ
T2 sequence (P02679 89-432 partner limits assumed): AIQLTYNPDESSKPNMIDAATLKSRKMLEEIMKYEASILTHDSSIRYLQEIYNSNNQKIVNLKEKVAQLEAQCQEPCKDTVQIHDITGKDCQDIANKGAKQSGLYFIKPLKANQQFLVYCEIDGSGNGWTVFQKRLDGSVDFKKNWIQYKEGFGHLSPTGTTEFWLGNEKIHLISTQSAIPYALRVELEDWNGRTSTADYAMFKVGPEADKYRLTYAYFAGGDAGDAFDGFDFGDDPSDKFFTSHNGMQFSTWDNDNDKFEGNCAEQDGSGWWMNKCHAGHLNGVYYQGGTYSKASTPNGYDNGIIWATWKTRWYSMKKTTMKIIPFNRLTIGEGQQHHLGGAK
T2 sequence (P02671 124-225 partner limits assumed): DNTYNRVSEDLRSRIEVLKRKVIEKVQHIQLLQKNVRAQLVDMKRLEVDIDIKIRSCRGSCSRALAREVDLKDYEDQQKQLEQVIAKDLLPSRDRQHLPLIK
Method in brief: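 Fragment D came from human fibrinogen (2 mg/mL) digested overnight at room temperature with plasmin (0.1 U/mL), then isolated on GPRPAA beads. It was covalently coupled to self-assembled-monolayer gold chips to about 1500 RU in 3 flow cells, with 1 reference cell. Test compound was run at five concentrations (5 μM–1.5 mM) in duplicate: 25 μL/min for 4 min, then 5 min dissociation. Kinetic models were fitted and judged by residuals.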

[6] = system: single fibrin fibers; assay: Single fibrin fiber breaking strain/extensibility; set-up: species or system human; settings: for average single fiber breaking strain: percentage of original fiber length, 305 nm/s
Method in brief: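 Fibrinogen and test compound were preincubated at 37°C for 15 min at pH 7.4 (140 mM NaCl, 10 mM HEPES, 5 mM CaCl₂); test compound finals were 1 mM, 250 μM and 100 μM. Thrombin and FXIII were added (finals: fibrinogen 3.2 μM, 0.3 NIH u/ml, 9.00 Loewy u/ml). Clots formed 75 min on striated substrates and were bead-labelled. An AFM tip stretched single fibers at 305 nm/s until rupture. Strain = (L′−L_initial)/L_initial, given as % of original length.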

[7] = molecular target: human fibrinogen Fragment D (human); assay: SPR
[8] = 1:1 molar ratio fibrinogen:knob mimic, ref [11]

GPSPFPAC-PEG
inhibition of polymerization (in words) ([1]; 1 mM): significantly inhibited

GHRPY [reference compound]
network structure and fibrinolysis ([2]; bovine knob B mimic, ref [18], [21]): altered network structure and delayed fibrinolysis

AHRP
binding specificity [3]: only bind to hole B

Gly-Pro-Arg-Pro [GPRP]
fibrin polymerization [4]: polymerization is inhibited

AHRPYAAC-PEG
binding to fragment D (in words) [5]: at a minimum, micromolar concentrations of PEGylated knob B peptides are required to observe binding to fibrinogen
average single fiber breaking strain ([6]; 100 μM): 171%
average single fiber breaking strain ([6]; 250 μM): 164%
average single fiber breaking strain ([6]; 1 mM): 202%
increase of average breaking strain vs unmodified fibrin fibers ([6]; 1 mM, stretched at 305 nm/s): 20%
fiber extensibility (in words) ([6]; concentrations above its Kd): increase extensibility of fibers
fiber extensibility (in words) ([6]; concentrations near its Kd): decreases the extensibility of fibers
complex modulus (G*) [2, 8]: increased the complex modulus
susceptibility to degradation [2, 8]: decreased susceptibility to degradation

GPSPFPAC
effect on polymerization (in words) ([1]; all concentrations tested): not significantly affected

B1: PEGylated knob B peptide AHRPYAAC-PEG (peptide)
peptide: AHRPYAAC
modifications: not fully specified; 5 kDa maleimide-PEG conjugated to the cysteine-terminated peptide
Kd1 (2-site model, higher-affinity site, assumed knob B:hole b) [7]: 57 µM
